The source made the active and inactive calls. No cut-off for these calls is given here.
System: WB-F344
Assay: Hepatoprotective activity in rat WB-F344 cells assessed as inhibition of D-galactosamine-induced cytotoxicity at 100 uM after 1 hrs by MTT assay relative to control treated before D-galactosamine challenge
Conditions: not given

| SMILES | Activity |
| --- | --- |
| COc1cc(C(=O)OC[C@@]2(O)CO[C@@H](OC[C@H]3O[C@@H](Oc4cc(OC)c(OC)c(OC)c4)[C@H](O)[C@@H](O)[C@@H]3O)[C@@H]2O)cc(OC)c1O | inactive |
| CCOC(=O)[C@]1(O)C[C@@H](O)[C@@H](O)[C@H](OC(=O)/C=C/c2ccc(O)c(O)c2)C1 | inactive |
| COC(=O)[C@]1(O)C[C@@H](O)[C@@H](O)[C@H](OC(=O)/C=C/c2ccc(O)c(O)c2)C1 | inactive |
| COc1cc(C(=O)OC[C@@]2(O)CO[C@@H](OC[C@H]3O[C@@H](OC(C)C)[C@H](O)[C@@H](O)[C@@H]3O)[C@@H]2O)cc(OC)c1O | inactive |
| O=C(/C=C/c1ccc(O)cc1)NCCc1ccc(O)cc1 | inactive |
| O=C(/C=C/c1ccc(O)c(O)c1)O[C@@H]1C[C@](O)(C(=O)O)C[C@@H](O)[C@H]1O | inactive |
| COc1cc(C(=O)O[C@@H]2[C@@H](OC(=O)/C=C/c3ccc(O)c(O)c3)C[C@@](O)(C(=O)O)C[C@@H]2O)cc(OC)c1O | inactive |
| COc1cc2ccc(=O)oc2cc1O[C@@H]1O[C@H](CO)[C@@H](O)[C@H](O)[C@H]1O[C@@H]1OC[C@](O)(COC(=O)c2cc(OC)c(O)c(OC)c2)[C@H]1O | inactive |
| CCOC(=O)[C@]1(O)C[C@@H](O)[C@@H](OC(=O)/C=C/c2ccc(O)c(O)c2)[C@H](OC(=O)/C=C/c2ccc(O)c(O)c2)C1 | inactive |
| COc1cc(/C=C/C(=O)NCCc2ccc(O)cc2)ccc1O | inactive |
| COc1cc(C(=O)O[C@H]2C[C@](O)(C(=O)O)C[C@H](OC(=O)/C=C/c3ccc(O)c(O)c3)[C@H]2O)cc(OC)c1O | inactive |
| O=C(O)/C=C/c1ccc(O)c(O)c1 | inactive |
| COc1cc(C(=O)OC[C@@]2(O)CO[C@@H](OC[C@H]3O[C@@H](OCCc4ccc(O)cc4)[C@H](O)[C@@H](O)[C@@H]3O)[C@@H]2O)cc(OC)c1O | inactive |
| O=C(O)c1ccc(O)c(O)c1 | inactive |
| COc1cc2ccc(=O)oc2cc1O[C@@H]1O[C@H](CO[C@@H]2OC[C@](O)(COC(=O)c3cc(OC)c(O)c(OC)c3)[C@H]2O)[C@@H](O)[C@H](O)[C@H]1O | inactive |
| CCCCOC(=O)[C@]1(O)C[C@@H](O)[C@@H](O)[C@H](OC(=O)/C=C/c2ccc(O)c(O)c2)C1 | inactive |
| COc1cc(C(=O)OC[C@@]2(O)CO[C@@H](OC[C@H]3O[C@@H](Oc4cc5oc(=O)ccc5cc4OC)[C@H](O)[C@@H](O)[C@@H]3O)[C@@H]2O)ccc1O | inactive |
| COc1cc2cc(Oc3cc4oc(=O)ccc4cc3OC)c(=O)oc2cc1O | Active |
| COc1cc(C(=O)O)ccc1O | inactive |

System: not listed separately
Assay: Cytotoxicity against rat WB-F344 cells assessed as cell survival rate after 1 hr at 10 uM by MTT assay
Format: cell-based
Conditions: read-out: Survival
In short: (§1)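 WB-F344 rat hepatic epithelial stem-like cells were seeded at 1 × 10⁴ cells/well in DMEM with 3% FCS, penicillin and streptomycin, and precultured 24 h at 37 °C in 5% CO₂. Test sample was added in fresh medium for 1 h, then 40 mM D-galactosamine for 24 h; parallel wells without D-galactosamine gave cytotoxicity. MTT (0.5 mg/mL) was added for 3.5 h, formazan dissolved in DMSO and read at 492 nm. Survival is % of normal, mean ± SD, n = 3.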

| SMILES | viability at 1 h, 10 µM [%] |
| --- | --- |
| COc1cc2ccc(=O)oc2cc1O[C@@H]1O[C@H](CO[C@@H]2OC[C@](O)(CO)[C@H]2OC(=O)c2cc(OC)c(O)c(OC)c2)[C@@H](O)[C@H](O)[C@H]1O [ERYCIBOSIDE B] | 47 |

System: WB-F344
Assay: (§2) Hepatoprotective activity in rat WB-F344 cells assessed as inhibition of D-galactosamine-induced cytotoxicity at 10 uM after 1 hrs by MTT assay relative to control treated before D-galactosamine challenge
Format: functional
Conditions: not given
In short: (§3)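 WB-F344 rat hepatic epithelial stem-like cells, 1 × 10⁴ per well in DMEM with 3% fetal calf serum and penicillin/streptomycin, precultured 24 h at 37 °C in 5% CO₂. Test samples were added in fresh medium for 1 h, then cells were exposed to 40 mM D-galactosamine for 24 h. Readout was MTT 0.5 mg/mL for 3.5 h, formazan dissolved in DMSO, OD at 492 nm. Inhibition (%) = (OD sample − OD control)/(OD normal − OD control) × 100. Values are mean ± SD, n = 3.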

| SMILES | Activity |
| --- | --- |
| COc1cc2cc(-c3cc4cc(OC)c(O)cc4oc3=O)c(=O)oc2cc1O | inactive |
| COc1cc(C(=O)OC[C@@]2(O)CO[C@@H](O[C@H]3[C@H](Oc4cc5oc(=O)ccc5cc4OC)O[C@H](CO)[C@@H](O)[C@@H]3O)[C@@H]2O)ccc1O | inactive |
| COC(=O)[C@@]1(O)C[C@@H](OC(=O)/C=C/c2ccc(O)c(O)c2)[C@H](O)[C@H](OC(=O)c2cc(OC)c(O)c(OC)c2)C1 | inactive |

System: not listed separately
Assay: as §2
Format: functional
Conditions: WB-F344, 1 h
In short: as §3

| SMILES | inhibition at 10 µM [%] |
| --- | --- |
| COC(=O)c1cc(OC)c2c(c1-c1c(CO)cc(OC)c3c1OCO3)OCO2 [BICYCLOL] | 11.2 |
| COc1cc(C(=O)OC[C@@]2(O)CO[C@@H](OC[C@H]3O[C@@H](Oc4c(OC)cc5ccc(=O)oc5c4OC)[C@H](O)[C@@H](O)[C@@H]3O)[C@@H]2O)cc(OC)c1O [ERYCIBOSIDE F] | 15.5 |
| COc1cc(C(=O)O[C@H]2C[C@](O)(C(=O)O)C[C@H](O)[C@H]2OC(=O)/C=C/c2ccc(O)c(O)c2)cc(OC)c1O | 42.2 |

System: not listed separately
Assay: Cytotoxicity against rat WB-F344 cells assessed as cell survival rate after 1 hr at 100 uM by MTT assay
Format: cell-based
Conditions: read-out: Survival
In short: as §1

| SMILES | viability at 1 h, 100 µM [%] |
| --- | --- |
| COC(=O)c1cc(OC)c2c(c1-c1c(CO)cc(OC)c3c1OCO3)OCO2 [BICYCLOL] | 38 |
| COc1cc(C(=O)OC[C@@]2(O)CO[C@@H](OC[C@H]3O[C@@H](Oc4c(OC)cc5ccc(=O)oc5c4OC)[C@H](O)[C@@H](O)[C@@H]3O)[C@@H]2O)cc(OC)c1O [ERYCIBOSIDE F] | 44 |
| COc1cc(C(=O)O[C@H]2C[C@](O)(C(=O)O)C[C@H](O)[C@H]2OC(=O)/C=C/c2ccc(O)c(O)c2)cc(OC)c1O | 61 |
